Data reported in ChEMBL document CHEMBL4251680, “Catecholic Isoquinolines from Portulaca oleracea and Their Anti-inflammatory and β2-Adrenergic Receptor Agonist Activity” (J Nat Prod, 2018).

Tests used:
[1] = biological target: T1, Beta-2 adrenergic receptor (Homo sapiens, UniProt P07550); assay: Agonist activity at human beta2-AR expressed in CHOK1 cells co-expressing Galpha15 at 100 uM measured after 21 secs to 120 secs by Calcium-4 dye based FLIPR assay relative to 1 uM isoproterenol; assay type: functional, cell-based
Method in brief: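 CHO-K1/Gα15 cells stably expressing β2-AR, grown in Ham's F12 with 10% FBS, hygromycin B and zeocin. Plated at 1.5 × 10^4 cells/well, 18 h, then loaded with FLIPR Calcium 4 dye for 1 h at 37 °C and 15 min at room temperature. Compounds from DMSO stocks diluted in HBSS/20 mM HEPES pH 7.4, added at 21 s. Read 120 s; stimulation ratio = (ΔRFU − background) relative to isoproterenol.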
Target sequence in this assay (P07550 whole entry, looked up): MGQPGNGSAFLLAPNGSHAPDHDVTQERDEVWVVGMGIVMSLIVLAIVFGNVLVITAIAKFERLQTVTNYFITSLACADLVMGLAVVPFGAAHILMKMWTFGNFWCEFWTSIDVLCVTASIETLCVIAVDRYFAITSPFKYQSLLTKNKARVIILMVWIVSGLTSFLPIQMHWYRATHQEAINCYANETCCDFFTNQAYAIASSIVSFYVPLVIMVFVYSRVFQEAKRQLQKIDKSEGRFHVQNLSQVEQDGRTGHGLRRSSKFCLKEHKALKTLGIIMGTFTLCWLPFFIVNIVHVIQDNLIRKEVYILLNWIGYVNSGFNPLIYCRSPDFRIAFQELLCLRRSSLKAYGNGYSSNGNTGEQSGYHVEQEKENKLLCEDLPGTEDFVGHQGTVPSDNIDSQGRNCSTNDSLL

RAW264.7 = assay: cells; details: Mus musculus, RAW264.7, 24 h
[2] = biological target: T1, Beta-2 adrenergic receptor; assay: Agonist activity at human beta2-AR expressed in CHOK1 cells co-expressing Galpha15 measured after 21 secs to 120 secs by Calcium-4 dye based FLIPR assay; assay type: functional, cell-based
Target sequence in this assay (P07550 whole entry): as the sequence (P07550 whole entry, looked up) above

SMILES	Activity [1]	EC50 (RAW264.7)	EC50 [2]
O=C1c2cc(O)c(O)cc2CCn2cccc21	-11.5%	225 µM	
CCOC(=O)CC[C@@H]1NCCc2cc(O)c(O)cc21	42%	36.3 µM	
O=C(NO)c1ccc(O)c(O)c1		82.4 µM	
Oc1cc2c(cc1O)CC[N+](Cc1ccco1)=C2	11.4%	87.9 µM	
Oc1cc2c(cc1O)CCN=C2	41.1%	248 µM	
NCCc1ccc(O)c(O)c1 [DOPAMINE]	86.4%	18 µM	
CC1=NCCc2cc(O)c(O)cc21	37.7%	209 µM	
Oc1cc2c(cc1O)C(c1ccco1)=NCC2	91.8%	18.1 µM	5.1 µM
C[C@@H]1NCCc2cc(O)c(O)cc21	35.5%	58.7 µM	
O=C1CC[C@H]2c3cc(O)c(O)cc3CCN12	70.2%	35.4 µM	
Oc1cc2c(cc1O)[C@@H](Cc1ccccc1)NCC2	90.8%	107 µM	0.0879 µM
NCCc1ccc(O)c(O)c1S(=O)(=O)O	39.3%	310 µM	
CC(C)C[C@H]1NCCc2cc(O)c(O)cc21	70.9%	498 µM	
OCc1ccc(C2=NCCc3cc(O)c(O)cc32)o1	70.6%	203 µM	
O=C1NCCc2cc(O)c(O)cc21	0.5%	126 µM	
